Source: ChEMBL document CHEMBL2417455, “Design, synthesis and biological evaluation of new aryl thiosemicarbazone as antichagasic candidates” (Eur J Med Chem, 2013)
Calls of active or inactive are those of the source. No cut-off for these calls is given here.

What was measured:
[1] = biological target: Cruzipain (Trypanosoma cruzi) (UniProt P25779); assay: Inhibition of Trypanosoma cruzi cruzain expressed in Escherichia coli DH5-alpha using Bz-Phe-Arg-AMC as substrate at 10 uM preincubated for 5 mins followed by substrate addition measured for 5 mins by spectrofluorimetric analysis relative to control
Procedure, shortened: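 Recombinant cruzain at 0.23 nM in pH 6.5 buffer (50 mM Na2PO4, 2.5 mM EDTA), preincubated 5 min with or without inhibitor at a single 10 µM concentration. Bz-Phe-Arg-AMC was then added (stock 170 µM). Fluorescence was read at ex 380/em 460 nm, 37 °C, under magnetic stirring, for 5 min. Triplicate measurements.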

Trypanosoma cruzi [2] = assay: Trypanocidal activity against epimastigote stage of Trypanosoma cruzi Y after 72 hrs by MTT assay; type: functional, organism-based
Procedure, shortened: (§1)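 Log-phase (7-day) Y-strain epimastigotes at 10⁷/mL in LIT medium with 10% fetal calf serum were exposed to DMSO-dissolved compound at 100, 50, 25, 10, 5, 2.5 and 1 µg/mL for 72 h at 28 °C. MTT-PMS was added for 75 min in the dark, then 10% SDS for 30 min. OD was read at 595 nm and percent death determined. IC50 by linear regression of OD. Triplicates, Probit analysis.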

Mus musculus [3] = assay: Mutagenicity in Swiss albino mouse at 100 mg/kg after 30 hrs by micronucleus test; type: toxicity, organism-based; set-up: dose 100 mg/kg; settings: in vivo
Procedure, shortened: (§2)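 Swiss albino mice (~30 g) were dosed by gavage at 50, 100 or 250 mg/kg bwt. Negative control received 1% CMC/0.2% Tween 40 aqueous solution by gavage; a water-only group set basal frequency. Tail blood was taken 30 h after treatment onto acridine orange slides and held ≥24 h at -20 °C in the dark. Micronuclei were counted per 1,000 reticulocytes per animal by fluorescence microscopy. Values are arithmetic means compared by one-way ANOVA/Tukey (P < 0.05).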

Mus musculus [4] = assay: Mutagenicity in Swiss albino mouse at 250 mg/kg after 30 hrs by micronucleus test; type: toxicity, organism-based; set-up: dose 250 mg/kg; settings: in vivo; procedure, shortened: as §2
Trypanosoma cruzi [5] = assay: Potency index, ratio of benznidazole IC50 to compound IC50 for epimastigote stage of Trypanosoma cruzi Y; type: functional
Trypanosoma cruzi [6] = assay: Trypanocidal activity against epimastigote stage of Trypanosoma cruzi Y at 5 ug/mL after 72 hrs by MTT assay relative to control; type: functional; procedure, shortened: as §1
Trypanosoma cruzi [7] = assay: Trypanocidal activity against epimastigote stage of Trypanosoma cruzi Y at 50 ug/mL after 72 hrs by MTT assay relative to control; type: functional; procedure, shortened: as §1
[8] = Trypanosoma cruzi, Y, 72 h, read-out: IC50

Chain of Cruzipain (Trypanosoma cruzi) (P25779 123-467 limits assumed): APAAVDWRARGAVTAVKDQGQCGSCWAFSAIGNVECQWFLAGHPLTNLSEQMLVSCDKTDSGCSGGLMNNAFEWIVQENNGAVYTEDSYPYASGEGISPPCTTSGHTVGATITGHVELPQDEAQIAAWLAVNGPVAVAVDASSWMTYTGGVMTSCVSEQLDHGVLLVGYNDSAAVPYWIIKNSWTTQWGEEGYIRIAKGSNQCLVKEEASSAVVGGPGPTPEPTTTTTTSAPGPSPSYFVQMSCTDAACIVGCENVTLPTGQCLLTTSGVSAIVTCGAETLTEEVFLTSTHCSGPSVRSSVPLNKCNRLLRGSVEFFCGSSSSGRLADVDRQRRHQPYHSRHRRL

Structure (SMILES)	inhibition [1]	IC50 (Trypanosoma cruzi [2]; [8])	Activity (Mus musculus [3])	also measured
C/C(=N\N=C(/N)S)c1ccccc1 [PHENYL(METHYL)THIOSEMICARBAZONE]	inactive	195 µM	–	–
Br.NC/C(=N\NC(N)=S)c1ccc([N+](=O)[O-])cc1	20%	6.3 µM	Non-toxic	Ratio IC50 (Trypanosoma cruzi [5]): 5; Activity (Mus musculus [4]): Non-toxic
O=C(Cn1ccnc1[N+](=O)[O-])NCc1ccccc1 [BENZNIDAZOLE]	–	34.6 µM	Toxic	–
C/C(=N\NC(N)=S)c1cccc(N)c1	inactive	> 480 µM	–	–
C/C(=N\NC(N)=S)c1cccc([N+](=O)[O-])c1	5%	> 420 µM	–	inhibition at 5 µg/mL (Trypanosoma cruzi [6]): 3%
C/C(=N\NC(N)=S)c1ccc(N)cc1	25%	> 480 µM	–	–
NC(=S)N/N=C(\CO)c1ccc([N+](=O)[O-])cc1	10%	37.7 µM	Non-toxic	Activity (Mus musculus [4]): Non-toxic
NC/C(=N\NC(N)=S)c1cccc([N+](=O)[O-])c1	inactive	> 299 µM	–	inhibition at 50 µg/mL (Trypanosoma cruzi [7]): 3%

Second part, led by results:

inhibition [1]	Structure (SMILES)	IC50 (Trypanosoma cruzi [2]; [8])	Activity (Mus musculus [3])	also measured
50%	NC(=S)N/N=C(\CNC(=O)CCC(=O)O)c1ccc([N+](=O)[O-])cc1	12 µM	Non-toxic	Activity (Mus musculus [4]): Non-toxic
10%	NC(=S)N/N=C(\COC(=O)CCC(=O)O)c1ccc([N+](=O)[O-])cc1	116 µM	–	–
inactive	NC/C(=N\NC(N)=S)c1ccccc1	> 409 µM	–	–
65%	C/C(=N\NC(N)=S)c1ccc([N+](=O)[O-])c(N)c1	239 µM	–	–
55%	C/C(=N\NC(N)=S)c1ccc(N)c([N+](=O)[O-])c1	–	–	IC50 (Trypanosoma cruzi [2]): Not Active
